SR-BI HDL uptake: mouse SR-BI HDL lipid transfer inhibition. ldlA[mSR-BI] CHO cells, DiI-HDL uptake fluorescence, 3 h. inhibition, % at 12.5 µM. 0.96% of 320,000 active. AID 488896;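 active means mean replicate inhibition of at least 70% and a set share of replicates each scoring 70 or more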;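 further: 0% = median of neutral control wells and 100% = median of positive control wells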
Target sequence (Q61009 whole entry, looked up): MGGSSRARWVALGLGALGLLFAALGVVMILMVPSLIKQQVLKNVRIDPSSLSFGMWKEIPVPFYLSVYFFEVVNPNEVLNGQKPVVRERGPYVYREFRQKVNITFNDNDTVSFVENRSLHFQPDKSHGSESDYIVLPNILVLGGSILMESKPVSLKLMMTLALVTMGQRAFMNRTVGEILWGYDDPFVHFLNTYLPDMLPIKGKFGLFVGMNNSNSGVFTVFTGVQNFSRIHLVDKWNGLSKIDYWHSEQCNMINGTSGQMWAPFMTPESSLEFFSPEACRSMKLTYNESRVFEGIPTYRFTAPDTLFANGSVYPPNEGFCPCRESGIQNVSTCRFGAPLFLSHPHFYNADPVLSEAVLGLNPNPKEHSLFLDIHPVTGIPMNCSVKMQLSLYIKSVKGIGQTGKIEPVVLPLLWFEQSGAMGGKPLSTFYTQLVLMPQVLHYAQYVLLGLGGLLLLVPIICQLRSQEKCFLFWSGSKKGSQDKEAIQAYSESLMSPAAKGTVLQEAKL
CAL PDZ FP-1: human CAL PDZ-peptide interaction inhibition; Q9HD26; purified CAL PDZ, TMR-peptide fluorescence polarization, 1 h; inhibition, % at 20 µM; 0.02% of 330,000 active; AID 504414;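 active means highest replicate inhibition of at least 40%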;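 further: plate controls were DMSO neutral control wells for no effect and unlabeled competitor peptide control wells for full effect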
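Test system: purified CerCALP PDZ construct; Compound dosing: one concentration, 20 µM compound; Also added: TMR-labelled reporter peptide T*-PRC34 bound in PDZ groove; Read-out: inhibition from polarization loss; Controls: unlabelled peptide and DMSO controls; Signal: FP readout, S and P plane fluorescence; Incubation: 1 h at RT.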
ATG4B inhibitor: ATG4B (human) cysteine protease inhibition; ATG4B cleavage of LC3-PLA2, NBD-HPC fluorescence, 1 h; AID 504462; inhibition, % at 8.33 µM; 0.51% of 340,000 active; Q9Y4P1; in the data active means inhibition above about 40%
CAL PDZ FP-2: CAL PDZ (human) peptide binding inhibition; Q9HD26; inhibition, % at 24.9 µM; purified CAL PDZ, TMR-peptide fluorescence polarization, 1 h; 0.92% of 300,000 active;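 active means mean inhibition of at least 30% with at least half of replicates also reaching 30%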;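 further: 0% = DMSO neutral control and 100% = excess unlabeled competitor peptide PRC23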
SR-BI DiI-HDL act: SR-BI HDL lipid transfer activation | AID 504775 | activation, % at 12.5 µM | 0.096% of 320,000 active | CHO ldlA[mSR-BI] cells, DiI-HDL uptake fluorescence, 3 h; 100 = double the neutral-control signal;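 active means mean replicate activation of at least 60% and every replicate at or above 60%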;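 further: 0% = median plate neutral-control signal and 100% = twice that signal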
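Test system: SR-BI-overexpressing, LDLR-lacking CHO cells; Medium: Ham's F12 with 0.5% BSA, HEPES 25 mM, pH 7.4; Schedule: 3 h, 37 °C; Technique: bottom-read fluorescence, 550/595 nm.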
Numbers without * were called inactive; ? = inconclusive; / = not tested or not shown. Rows were chosen to be rich in hits. Some 2.3% of all compounds tested hit in one or more screens of this group.

SMILES	SR-BI HDL uptake	CAL PDZ FP-1	ATG4B inhibitor	CAL PDZ FP-2	SR-BI DiI-HDL act
Cc1ccc(C(=O)CSc2nnc(-c3ccccc3N)n2C)cc1	2	/	-13	37*	-2
CN(C)CC(=O)c1c(N)n(Cc2ccccc2)c(=O)n(C)c1=O	-12	-2	-10	82*	12
O=C(Nc1cccc(-c2cnc3ccccc3n2)c1)c1ccccc1	14	-1	-3	/	-14
CCN1CCN(S(=O)(=O)c2ccc(Cl)c(C(=O)Oc3ccc(CC(=O)OC)cc3)c2)CC1	-4	-1	-8	80*	4
COc1ccccc1NC(=O)Nc1nc(CC(=O)Nc2ccc(N(C)C)cc2)cs1	91*	-2	-11	-12	-91
COc1ccc(C(CNC(=O)c2ccc(NS(=O)(=O)c3ccc(F)c(C)c3)cc2)N2CCCC2)cc1 (stereo not given)	-7	-3	-5	55*	7
Cc1cccc(Nc2c([N+](=O)[O-])cc(C(=O)N3CC(=O)Nc4ccccc43)cc2[N+](=O)[O-])c1	82*	1	-12	/	-82
Cc1ccc2sc(NC(=O)c3cccc(N4C(=O)CCC4=O)c3)nc2c1C	94*	0	13	/	-94
O=C(CSc1ncnc2ccccc12)NCCc1ccccc1	-11	11	0	45*	11
O=C(O)c1ccc(-n2nc(C(F)(F)F)c3c2CCCC3)cc1	-14	-18	-7	2	14
CCOC(=O)CSc1nnc(CNc2cccc(Cl)c2)n1C	36	-4	-5	-3	-36
C/C(=N/NC(=O)CNC(=O)c1ccccn1)c1ccc([N+](=O)[O-])cc1	80*	0	4	1	-80
COC(=O)c1[nH]c(=O)c2ccccc2c1OCc1ccccc1	-200	/	-14	3	200*
Cc1cccc(-n2ccc(=O)c(C(=O)Nc3ccc(S(=O)(=O)Nc4nccc(C)n4)cc3)n2)c1	-2	-3	-3	-7	2
O=C(O)CC(CNC(=O)C1CCCN1C(=O)OCc1ccccc1)c1ccccc1 (stereo not given)	-15	/	-8	74*	15
COc1ccc(-c2cn3c(C)c(C(=O)N4CCc5ccccc5C4)sc3n2)cc1	38	-1	34	-5	-38
O=C(NCC1CCCO1)c1ccc2c(c1)N(Cc1ccccc1)CCS2 (stereo not given)	5	-1	4	/	-5
CCN1CCN(C(CNS(=O)(=O)c2ccc(Cl)cc2)c2cccnc2)CC1 (stereo not given)	6	0	-3	-4	-6
O=C(CNC(=O)Cc1ccccc1)NCc1cccc(C(F)(F)F)c1	2	-3	3	-5	-2
O=C(CCN1C(=O)/C(=C\c2ccccc2Cl)SC1=S)Nc1cccnc1	0	-1	-3	66*	0
OCC1(Cc2ccc(Cl)cc2)CCN(Cc2ccc(F)c(F)c2)CC1	18	-1	23	66*	-18
COc1ccccc1NC(=S)N1CCCCCC1	8	1	4	/	-8
O=C(O)c1cccc(NC(=S)NC(=O)c2cccc(OCc3ccccc3)c2)c1	-68	-1	3	15	68*
Cc1cc(F)ccc1NC(=O)CCc1c(C)nn(-c2ccc(N3CCCCC3)nn2)c1C	82*	-2	-4	80*	-82
CCOc1ccccc1NC(=O)c1ccc(OCC)c([N+](=O)[O-])c1	?	0	11	-2	-73
SMILES	SR-BI HDL uptake	CAL PDZ FP-1	ATG4B inhibitor	CAL PDZ FP-2	SR-BI DiI-HDL act
Cc1ccccc1NC(=S)N(Cc1ccco1)C(C)c1cccs1 (stereo not given)	-23	19	3	47*	23
COc1ccccc1C(=O)COC(=O)Cc1n[nH]c(=O)c2ccccc12	-30	-3	-2	31*	30
CN1C(=S)SC(/[N+]([O-])=C\c2ccccc2)C1(C)C (stereo not given)	-18	-4	-2	-5	18
Cc1nonc1NC(=O)CSc1nnnn1-c1ccccc1	-1	-2	-6	6	1
Oc1csc(Cc2nc(-c3ccc(-c4ccccc4)cc3)cs2)n1	31	1	-6	-2	-31
CCn1c(=N)n(CC(=O)c2cccc([N+](=O)[O-])c2)c2ccccc21	54	0	-8	1	-54
CCn1c(N)nc2c1c(=O)n(C)c(=O)n2C	-9	1	0	/	9
CCC(c1nnc(SC(C)C(=O)NC2CC2)n1-c1ccc(OC)cc1)N(C)C (stereo not given)	-11	1	-14	68*	11
Cc1ccnc(NC(=O)c2cc(S(=O)(=O)NCc3ccccc3)ccc2C)c1	1	1	-5	-4	-1
CCc1ccc(NC(=S)NCc2cccnc2)cc1	-7	1	-5	5	7
NC(=O)c1c(NC(=O)c2ccccc2C(=O)O)sc2c1CCCC2	-12	-8	-2	-5	12
O=c1c2ccccc2nc(N/N=C/c2ccc(O)cc2)n1O	7	0	-9	3	-7
CCc1cccc(C)c1NC(=O)COC(=O)c1cc([N+](=O)[O-])ccc1N1CCOCC1	72*	0	-4	/	-72
O=C(c1cc2ccccc2oc1=O)N(Cc1ccccc1)CC1CCCO1 (stereo not given)	-10	-1	-7	-3	10
CCCCC1CCC(C(=O)N(CCOC)c2c(N)n(CC(C)C)c(=O)[nH]c2=O)CC1 (stereo not given)	-24	0	6	62*	24
Cc1ccc2nc(N/N=C/c3ccccc3C#N)nc(-c3ccccc3)c2c1	69	-3	7	/	-69
O=S(=O)(c1ccccc1)c1nc(-c2ccco2)oc1N1CCCCC1	-9	-1	7	42*	9
Cc1ccc(C(=O)NNC(=O)c2ccc(S(=O)(=O)N3CCCCC3)cc2)cc1	52	0	5	-1	-52
O=C(N/N=C/c1ccc(Cl)cc1Cl)c1cccc(N2CCCC2=O)c1	85*	-4	-1	-4	-85
S=C(Nc1ccc(Oc2ccccc2)cc1)Nc1cccnc1	-12	-1	4	-5	12
CCCCN1C2=C(C(=O)CCC2)C(c2ccc(Cl)c(Cl)c2)C2=C1c1ccccc1C2=O (stereo not given)	85*	0	-9	11	-85
COc1cc([N+](=O)[O-])c2nc(C(=O)O)ccc2c1	-4	0	3	-3	4
CCOc1ccc(NC(=O)/C(C#N)=C/c2ccc(N3CCCC3)c(C)c2)cc1	96*	1	11	-1	-96
O=C(NCc1ccccc1)NC12CC3CC(CC(C3)C1)C2	-1	0	10	2	1
